Assay results: ChEMBL document CHEMBL4732112, “Synthesis and in vitro evaluation of novel spiroketopyrazoles as acetyl-CoA carboxylase inhibitors and potential antitumor agents” (Eur J Med Chem, 2021)
Active and inactive are the calls of the source. The rule behind the calls is not given here.

Key:
HepG2 [1] = test: Antiproliferative activity against human HepG2 cells assessed as cell growth inhibition at 10 uM after 72 hrs by MTT assay relative to control; assay type: functional; conditions: read-out: GI
Method in brief: (§1)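 Cells were DMEM/10% FBS cultures at 37 °C, 5% CO2, seeded at 3×10^3 per well and exposed for 72 h after 24 h attachment. Read-out was MTT with formazan in DMSO and absorbance at 550 nm, expressed as inhibition rate versus control.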

MDA-MB-231 = test: Antiproliferative activity against human MDA-MB-231 cells assessed as cell growth inhibition at 10 uM after 72 hrs by MTT assay relative to control; assay type: functional; conditions: read-out: GI; method in brief: as §1
A549 = test: Antiproliferative activity against human A549 cells assessed as cell growth inhibition after 72 hrs by MTT assay; assay type: functional, cell-based; conditions: A549, 72 h
Method in brief: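 HepG2, A549 or MDA-MB-231 cells grown in DMEM with 10% FBS and penicillin/streptomycin at 37 °C, 5% CO2. Seeded at 3×10^3 per well, left 24 h, then exposed to a range of concentrations for 72 h. MTT added for 4 h, formazan dissolved in DMSO, absorbance read at 550 nm. Mean ± SD, n=3.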

[2] = Cytotoxicity against HUVEC assessed as cell viability at 100 uM after 72 hrs by MTT assay relative to control; assay type: cell-based; conditions: human, HUVEC cells, read-out: Activity
Method in brief: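 HUVEC kept in RPMI 1640 with 10% FBS at 37 °C, 5% CO2. Seeded at 3×10^3 per well and treated at 100 µM for 72 h after 24 h attachment. Viability by MTT with absorbance at 550 nm, as percent of control. Mean ± SD, n=3.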

Acetyl-CoA carboxylase 1 [3] = biological target: T1, Acetyl-CoA carboxylase 1 (Homo sapiens, UniProt Q13085); test: Inhibition of ACC1 in human HepG2 cells assessed as reduction in intracellular malonyl-CoA level measured after 48 hrs by ELISA; assay type: cell-based; conditions: dose 1-10 µM
Method in brief: (§2)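 HepG2 cells plated and exposed to the compound at several concentrations for 48 h. Cells washed with PBS, lysed in 1% Triton X-100 and spun 12000 rpm, 4 °C, 15 min. Malonyl-CoA measured by ELISA kit and triglyceride by GPO-POP kit, each normalised to BCA protein. Reported relative to control, mean ± SD, n=3.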

Acetyl-CoA carboxylase 1 [4] = biological target: T1, Acetyl-CoA carboxylase 1; test: Inhibition of ACC1 in human HepG2 cells assessed as reduction in intracellular triglyceride level measured after 48 hrs by GPO-PAP method; assay type: cell-based; conditions: dose 1-10 µM; method in brief: as §2
Acetyl-CoA carboxylase 1 [5] = biological target: T1, Acetyl-CoA carboxylase 1; test: Inhibition of ACC1 in human HepG2 cells assessed as reduction in intracellular malonyl-CoA level at 10 uM measured after 48 hrs by ELISA relative to control; assay type: cell-based; method in brief: as §2
HepG2 [6] = test: Cell cycle arrest in human HepG2 cells assessed as accumulation at G2/M phase at 1 uM measured after 48 hrs by propidium iodide staining based flow cytometry (reference value: 13.58%); assay type: functional
HepG2 [7] = test: Cell cycle arrest in human HepG2 cells assessed as accumulation at G0/G1 phase at 5 uM measured after 48 hrs by propidium iodide staining based flow cytometry (reference value: 56.24%); assay type: functional
HepG2 [8] = test: Cell cycle arrest in human HepG2 cells assessed as accumulation at G0/G1 phase at 10 uM measured after 48 hrs by propidium iodide staining based flow cytometry (reference value: 56.24%); assay type: functional
HepG2 [9] = test: Cell cycle arrest in human HepG2 cells assessed as accumulation at S phase at 10 uM measured after 48 hrs by propidium iodide staining based flow cytometry (reference value: 30.18%); assay type: functional
HepG2 [10] = test: Cell cycle arrest in human HepG2 cells assessed as reduction in CDK4 expression measured after 48 hrs by Western blot analysis; assay type: functional, cell-based; conditions: dose 1-10 µM
Method in brief: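 HepG2 cells treated for 48 h and lysed. Lysates cleared at 12000 rpm for 15 min and protein measured by BCA. Run on SDS-PAGE, transferred to PVDF, blocked in 5% BSA, primary antibody at 4 °C overnight, then DyLight 800 secondary. Infrared imaging and densitometry against β-actin. Mean ± SD, n=3.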

HepG2 [11] = test: Induction of apoptosis in human HepG2 cells assessed as chromatin shrinkage at 1 to 10 uM measured after 48 hrs by Hoechst 33258 staining based fluorescence microscopic analysis; assay type: functional, cell-based; conditions: dose 1-10 µM
Method in brief: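 HepG2 cells exposed to varying concentrations for 48 h in 6-well plates. Stained with Hoechst 33258 in the dark for 20 min, then nuclear morphology inspected by fluorescence microscopy.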

HepG2 [12] = test: Induction of apoptosis in human HepG2 cells assessed as viable cells at 1 uM measured after 48 hrs by Annexin V-FITC/propidium iodide staining based flow cytometry (reference value: 95.6%); assay type: functional; conditions: read-out: Activity
Method in brief: (§3)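 HepG2 cells incubated with the stated concentrations for 48 h, harvested, and stained with Annexin V-FITC and propidium iodide protected from light. Viable, early apoptotic, late apoptotic and necrotic fractions quantified by flow cytometry. Mean ± SD, n=3.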

HepG2 [13] = test: Induction of apoptosis in human HepG2 cells assessed as early apoptotic cells at 1 uM measured after 48 hrs by Annexin V-FITC/propidium iodide staining based flow cytometry (reference value: 4.03%); assay type: functional; method in brief: as §3
HepG2 [14] = test: Induction of apoptosis in human HepG2 cells assessed as late apoptotic cells at 5 uM measured after 48 hrs by Annexin V-FITC/propidium iodide staining based flow cytometry (reference value: 0.19%); assay type: functional; method in brief: as §3
HepG2 [15] = test: Induction of apoptosis in human HepG2 cells assessed as necrotic cells at 5 uM measured after 48 hrs by Annexin V-FITC/propidium iodide staining based flow cytometry (reference value: 0.22%); assay type: functional; method in brief: as §3
HepG2 [16] = test: Induction of apoptosis in human HepG2 cells assessed as viable cells at 10 uM measured after 48 hrs by Annexin V-FITC/propidium iodide staining based flow cytometry (reference value: 95.6%); assay type: functional; conditions: read-out: Activity; method in brief: as §3
HepG2 [17] = test: Induction of apoptosis in human HepG2 cells assessed as early apoptotic cells at 10 uM measured after 48 hrs by Annexin V-FITC/propidium iodide staining based flow cytometry (reference value: 4.03%); assay type: functional; method in brief: as §3
HepG2 [18] = test: Induction of apoptosis in human HepG2 cells assessed as increase in PARP cleavage at 1 to 10 uM measured after 48 hrs by Western blot analysis; assay type: functional, cell-based; conditions: dose 1-10 µM
Method in brief: (§4)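 Western blots for Bcl-2, Bax, cleaved caspase-3 and cleaved PARP in HepG2 cells after 48 h treatment (1, 5, 10 μM for PARP). Lysates cleared, protein quantified by BCA, run on SDS-PAGE to PVDF, blocked in 5% BSA, primary overnight at 4 °C, DyLight 800 secondary. Infrared scanning and densitometry normalized to β-actin. Mean ± SD, n=3.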

HepG2 [19] = test: Induction of apoptosis in human HepG2 cells assessed as increase in caspase-3 activation at 1 to 10 uM measured after 48 hrs by Western blot analysis; assay type: functional, cell-based; conditions: dose 1-10 µM; method in brief: as §4
HepG2 [20] = test: Antiproliferative activity against human HepG2 cells assessed as reduction in cell viability measured after 72 hrs in presence of doxorubicin by MTT assay; assay type: functional, cell-based; conditions: dose 0.0875-1.4 µM
HepG2 [21] = test: Antiproliferative activity against human HepG2 cells assessed as combination index at 0.7 uM measured after 72 hrs in presence of 1.4 uM doxorubicin by MTT assay; assay type: functional
HepG2 [22] = test: Antiproliferative activity against human HepG2 cells assessed as combination index at 0.35 uM measured after 72 hrs in presence of 0.7 uM doxorubicin by MTT assay; assay type: functional

CC(C)(C)n1cc2c(n1)C(=O)CC1(CCN(C(=O)c3cc(-c4ccncc4)nc4ccccc34)CC1)O2
inhibition of growth at 10 µM (HepG2 [1]): 80.1%
inhibition of growth at 10 µM (MDA-MB-231): 72.2%
IC50 (A549): 550 nM
viability at 72 h, 100 µM [2]: 95.2%
inhibition (Acetyl-CoA carboxylase 1 [3]): Dose-dependent effect
inhibition (Acetyl-CoA carboxylase 1 [4]): Dose-dependent effect
inhibition (Acetyl-CoA carboxylase 1 [5]): 31.4%
Activity (HepG2 [6]): 10.86%
Activity (HepG2 [7]): 78.83%
Activity (HepG2 [8]): 88.61%
Activity (HepG2 [9]): 6.48%
Activity (HepG2 [10]): Dose-dependent effect
Activity (HepG2 [11]): Active
viability at 1 µM (HepG2 [12]): 72.1%
Activity (HepG2 [13]): 11.6%
Activity (HepG2 [14]): 32.6%
Activity (HepG2 [15]): 3.72%
viability at 10 µM (HepG2 [16]): 12.2%
Activity (HepG2 [17]): 41.6%
Activity (HepG2 [18]): Active
Activity (HepG2 [19]): Active
Activity (HepG2 [20]): Dose-dependent effect
CI (HepG2 [21]): 0.599
CI (HepG2 [22]): 0.816
